From ChEMBL document CHEMBL1145396, “High-throughput synthesis and screening of cyclic peptide antibiotics” (J Med Chem, 2007)
Values after ≈ are worked out from the molar mass of the structure shown. Active and inactive are the calls of the source. The rule behind the calls is not given here. Square brackets hold non-standard residues; d marks the D form. Peptide text beside a SMILES is read from it. Orn = NCCC[C@H](N)C(=O)O

How the values were obtained:
Bacillus subtilis [1] = assay: Antimicrobial activity against Bacillus subtilis; assay type: functional
Method in brief: (§1)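 Microtiter broth assay. Peptide stock in 30% DMSO/water, neutralized with sodium phosphate pH 7.0, added to a 1000-fold diluted overnight bacterial culture (1:5 into final volume). Incubated 7 h at 37 °C. Growth scored visually.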

[2] = system: Staphylococcus epidermidis; assay: Antimicrobial activity against Staphylococcus epidermidis; assay type: functional; method in brief: as §1
Escherichia coli [3] = assay: Antimicrobial activity against Escherichia coli; assay type: functional; method in brief: as §1
Enterococcus faecalis [4] = assay: Antimicrobial activity against Enterococcus faecalis; assay type: functional; method in brief: as §1
[5] = Ratio of MHC for human RBC to MIC for Bacillus subtilis; assay type: functional
[6] = Toxicity assessed as hemolytic activity in human RBC; assay type: cell-based; details: erythrocyte
Method in brief: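 Peptide stocks were serially diluted 2-fold in water, then mixed with fresh human erythrocytes diluted 100-fold in PBS pH 7.4. Incubated overnight at room temperature and inspected visually for lysis. MHC was taken as the lowest concentration lysing half of the cells.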

Enterococcus faecalis [7] = assay: Antimicrobial activity against Enterococcus faecalis at 32 ug/mL; assay type: functional, organism-based
Bacillus subtilis [8] = assay: Antimicrobial activity against Bacillus subtilis at 32 ug/mL; assay type: functional
[9] = system: Staphylococcus epidermidis; assay: Antimicrobial activity against Staphylococcus epidermidis at 32 ug/mL; assay type: functional, organism-based
Escherichia coli [10] = assay: Antimicrobial activity against Escherichia coli at 32 ug/mL; assay type: functional, organism-based

| SMILES | MIC (Bacillus subtilis [1]) [mg/L] | MIC [2] [mg/L] | MIC (Escherichia coli [3]) [mg/L] | MIC (Enterococcus faecalis [4]) [mg/L] | MIC (Bacillus subtilis [8]) [mg/L] | Ratio [5] | Activity [6] [µg/mL] | Activity (Enterococcus faecalis [7]) | Activity [9] | Activity (Escherichia coli [10]) | Activity (Bacillus subtilis [8]) |
| --- | --- | --- | --- | --- | --- | --- | --- | --- | --- | --- | --- |
| CCCNC(=O)C[C@@H]1NC(=O)[C@@H](Cc2ccccc2)NC(=O)[C@H](Cc2ccccc2)NC(=O)[C@@H]2CCCN2C(=O)[C@@H](Cc2ccccc2)NC(=O)CN(C)C(=O)[C@H](CCCN)NC(=O)[C@H](C(C)C)NC(=O)[C@H](Cc2ccc(O)cc2)NC(=O)[C@@H](Cc2ccccc2)NC1=O | 32 (≈ 24.8 µM) |  | 32 (≈ 24.8 µM) |  |  |  |  |  |  |  |  |
| CCCNC(=O)C[C@H]1NC(=O)[C@@H](CCCNC(=N)N)NC(=O)[C@H](Cc2ccccc2)NC(=O)[C@@H]2CCCN2C(=O)[C@@H](Cc2ccccc2)NC(=O)[C@@H]2CCCN2C(=O)[C@H](CCCN)NC(=O)[C@H](C(C)C)NC(=O)[C@H](Cc2ccc(O)cc2)NC(=O)[C@@H](C)NC1=O |  |  |  |  | 0.5 (≈ 0.4 µM) | 1024 | 514 | inactive | inactive | inactive |  |
| CCCNC(=O)C[C@@H]1NC(=O)[C@@H](Cc2ccccc2)NC(=O)[C@H](Cc2ccccc2)NC(=O)[C@@H]2CCCN2C(=O)[C@@H](Cc2ccccc2)NC(=O)CNC(=O)[C@H](CCCN)NC(=O)[C@H](C(C)C)NC(=O)[C@H](Cc2ccc(O)cc2)NC(=O)[C@H](CCCCN)NC1=O | 8 (≈ 6.37 µM) | 16 (≈ 12.7 µM) |  | 32 (≈ 25.5 µM) |  | 8 | 64 |  |  | inactive |  |
| CCCNC(=O)C[C@@H]1NC(=O)[C@@H](CCCNC(=N)N)NC(=O)[C@H](Cc2ccccc2)NC(=O)[C@@H]2CCCN2C(=O)[C@@H](Cc2ccccc2)NC(=O)[C@@H](CC(C)C)NC(=O)[C@H](CCCN)NC(=O)[C@H](C(C)C)NC(=O)[C@H](Cc2ccc(O)cc2)NC(=O)[C@H](CCCCN)NC1=O | 8 (≈ 6.05 µM) | 8 (≈ 6.05 µM) | 32 (≈ 24.2 µM) | 16 (≈ 12.1 µM) |  | 16 | 128 |  |  |  |  |
| CCCNC(=O)C[C@H]1NC(=O)[C@@H](CCCNC(=N)N)NC(=O)[C@H](Cc2ccccc2)NC(=O)[C@@H]2CCCN2C(=O)[C@@H](Cc2ccccc2)NC(=O)[C@H](Cc2ccc(F)cc2)NC(=O)[C@H](CCCN)NC(=O)[C@H](C(C)C)NC(=O)[C@H](Cc2ccc(O)cc2)NC(=O)CNC1=O |  |  |  |  |  | 8 |  |  |  |  |  |
| CCCNC(=O)C[C@@H]1NC(=O)[C@@H](CCCCN)NC(=O)[C@H](Cc2ccccc2)NC(=O)[C@@H]2CCCN2C(=O)[C@@H](Cc2ccccc2)NC(=O)[C@@H]2CCCN2C(=O)[C@H](CCCN)NC(=O)[C@H](C(C)C)NC(=O)[C@H](Cc2ccc(O)cc2)NC(=O)[C@H](Cc2ccc(F)cc2)NC1=O | > 32 |  | 32 (≈ 24.3 µM) |  |  |  |  | inactive | inactive | inactive | inactive |
| CCCNC(=O)C[C@@H]1NC(=O)[C@@H](CCCNC(=N)N)NC(=O)[C@H](Cc2ccccc2)NC(=O)[C@@H]2CCCN2C(=O)[C@@H](Cc2ccccc2)NC(=O)[C@@H]2CCCN2C(=O)[C@H](CCCN)NC(=O)[C@H](C(C)C)NC(=O)[C@H](Cc2ccc(O)cc2)NC(=O)[C@@H](C)NC1=O | > 32 |  | 32 (≈ 25.6 µM) |  |  |  |  | inactive | inactive | inactive | inactive |
| CCCNC(=O)C[C@H]1NC(=O)[C@@H](CCCCN)NC(=O)[C@H](Cc2ccccc2)NC(=O)[C@@H]2CCCN2C(=O)[C@@H](Cc2ccccc2)NC(=O)[C@@H]2CCCN2C(=O)[C@H](CCCN)NC(=O)[C@H](C(C)C)NC(=O)[C@H](Cc2ccc(O)cc2)NC(=O)[C@H](Cc2ccc(F)cc2)NC1=O | 4 (≈ 3.04 µM) | 32 (≈ 24.3 µM) | 32 (≈ 24.3 µM) | 8 (≈ 6.09 µM) |  | 32 | 128 |  |  |  |  |
| CCCNC(=O)C[C@@H]1NC(=O)[C@@H](CCCCN)NC(=O)[C@H](Cc2ccccc2)NC(=O)[C@@H]2CCCN2C(=O)[C@@H](Cc2ccccc2)NC(=O)[C@H](Cc2ccc(O)cc2)NC(=O)[C@H](CCCN)NC(=O)[C@H](C(C)C)NC(=O)[C@H](Cc2ccc(O)cc2)NC(=O)[C@H](CCCCN)NC1=O | 4 (≈ 2.98 µM) | 4 (≈ 2.98 µM) | 32 (≈ 23.8 µM) | 16 (≈ 11.9 µM) |  | 32 | 128 |  |  |  |  |
| CCCNC(=O)C[C@@H]1NC(=O)[C@@H](CCCNC(=N)N)NC(=O)[C@H](Cc2ccccc2)NC(=O)[C@@H]2CCCN2C(=O)[C@@H](Cc2ccccc2)NC(=O)[C@H](Cc2ccc(F)cc2)NC(=O)[C@H](CCCN)NC(=O)[C@H](C(C)C)NC(=O)[C@H](Cc2ccc(O)cc2)NC(=O)CNC1=O [listing 2 of 2 here] |  |  |  |  |  |  | 16 |  |  |  |  |
| CCCNC(=O)C[C@@H]1NC(=O)[C@@H](CCCNC(=N)N)NC(=O)[C@H](Cc2ccccc2)NC(=O)[C@@H]2CCCN2C(=O)[C@@H](Cc2ccccc2)NC(=O)[C@@H](CC(N)=O)NC(=O)[C@H](CCCN)NC(=O)[C@H](C(C)C)NC(=O)[C@H](Cc2ccc(O)cc2)NC(=O)[C@@H](CC(C)C)NC1=O | 8 (≈ 6.12 µM) |  | 32 (≈ 24.5 µM) |  |  |  |  |  |  |  |  |

More lines, in order of falling MIC (Bacillus subtilis [1]), values ahead:

| MIC (Bacillus subtilis [1]) [mg/L] | MIC [2] [mg/L] | MIC (Escherichia coli [3]) [mg/L] | MIC (Enterococcus faecalis [4]) [mg/L] | MIC (Bacillus subtilis [8]) [mg/L] | SMILES | Ratio [5] | Activity [6] [µg/mL] | Activity (Enterococcus faecalis [7]) | Activity [9] | Activity (Escherichia coli [10]) | Activity (Bacillus subtilis [8]) |
| --- | --- | --- | --- | --- | --- | --- | --- | --- | --- | --- | --- |
| 2 (≈ 1.5 µM) | 2 (≈ 1.5 µM) | 16 (≈ 12 µM) | 8 (≈ 6 µM) |  | CCCNC(=O)C[C@@H]1NC(=O)[C@@H](CCCNC(=N)N)NC(=O)[C@H](Cc2ccccc2)NC(=O)[C@@H]2CCCN2C(=O)[C@@H](Cc2ccccc2)NC(=O)[C@H](Cc2ccc(F)cc2)NC(=O)[C@H](CCCN)NC(=O)[C@H](C(C)C)NC(=O)[C@H](Cc2ccc(O)cc2)NC(=O)[C@H](CO)NC1=O | 8 | 16 |  |  |  |  |
| 2 (≈ 1.49 µM) | 4 (≈ 2.98 µM) | 16 (≈ 11.9 µM) | 16 (≈ 11.9 µM) |  | CCCNC(=O)C[C@H]1NC(=O)[C@@H](CCCCN)NC(=O)[C@H](Cc2ccccc2)NC(=O)[C@@H]2CCCN2C(=O)[C@@H](Cc2ccccc2)NC(=O)[C@H](Cc2ccc(O)cc2)NC(=O)[C@H](CCCN)NC(=O)[C@H](C(C)C)NC(=O)[C@H](Cc2ccc(O)cc2)NC(=O)[C@H](CCCCN)NC1=O | 32 | 64 |  |  |  |  |
| 1 (≈ 0.768 µM) | 1 (≈ 0.768 µM) | 4 (≈ 3.07 µM) | 2 (≈ 1.54 µM) |  | CCCNC(=O)C[C@@H]1NC(=O)[C@@H](CCCNC(=N)N)NC(=O)[C@H](Cc2ccccc2)NC(=O)[C@@H]2CCCN2C(=O)[C@@H](Cc2ccccc2)NC(=O)[C@H](Cc2ccc(F)cc2)NC(=O)[C@H](CCCN)NC(=O)[C@H](C(C)C)NC(=O)[C@H](Cc2ccc(O)cc2)NC(=O)CNC1=O [listing 1 of 2 here] |  |  |  |  |  |  |
| 1 (≈ 0.713 µM) | 4 (≈ 2.85 µM) | 8 (≈ 5.71 µM) | 8 (≈ 5.71 µM) |  | CCCNC(=O)C[C@@H]1NC(=O)[C@@H](CCCNC(=N)N)NC(=O)[C@H](Cc2ccccc2)NC(=O)[C@@H]2CCCN2C(=O)[C@@H](Cc2ccccc2)NC(=O)[C@H](Cc2ccc(F)cc2)NC(=O)[C@H](CCCN)NC(=O)[C@H](C(C)C)NC(=O)[C@H](Cc2ccc(O)cc2)NC(=O)[C@H](CCCNC(=N)N)NC1=O | 4 | 8 |  |  |  |  |
| 1 (≈ 0.787 µM) | 1 (≈ 0.787 µM) | 8 (≈ 6.3 µM) | 1 (≈ 0.787 µM) |  | CC(C)C[C@@H]1NC(=O)[C@H](CCCN)NC(=O)[C@H](C(C)C)NC(=O)[C@H](Cc2ccc(O)cc2)NC(=O)[C@H](CCC(N)=O)NC(=O)[C@H](CC(N)=O)NC(=O)[C@@H](Cc2ccccc2)NC(=O)[C@H](Cc2ccccc2)NC(=O)[C@@H]2CCCN2C(=O)[C@@H](Cc2ccccc2)NC1=O [TYROCIDINE A] (cyclo(F[dF]NQYV[Orn]L[dF]P)) | 2 | 2 |  |  |  |  |
